Data: ChEMBL document CHEMBL1139802, “Pyrazole inhibitors of HMG-CoA reductase: an attempt to dramatically reduce synthetic complexity through minimal analog re-design” (Bioorg Med Chem Lett, 2007)

Legend:
[1] = target: T1, 3-hydroxy-3-methylglutaryl-coenzyme A reductase (Rattus norvegicus, UniProt P51639); experiment: Inhibition of HMG-CoA reductase in rat liver microsomes; set-up: species or system Microsome
T1 sequence (P51639 whole entry): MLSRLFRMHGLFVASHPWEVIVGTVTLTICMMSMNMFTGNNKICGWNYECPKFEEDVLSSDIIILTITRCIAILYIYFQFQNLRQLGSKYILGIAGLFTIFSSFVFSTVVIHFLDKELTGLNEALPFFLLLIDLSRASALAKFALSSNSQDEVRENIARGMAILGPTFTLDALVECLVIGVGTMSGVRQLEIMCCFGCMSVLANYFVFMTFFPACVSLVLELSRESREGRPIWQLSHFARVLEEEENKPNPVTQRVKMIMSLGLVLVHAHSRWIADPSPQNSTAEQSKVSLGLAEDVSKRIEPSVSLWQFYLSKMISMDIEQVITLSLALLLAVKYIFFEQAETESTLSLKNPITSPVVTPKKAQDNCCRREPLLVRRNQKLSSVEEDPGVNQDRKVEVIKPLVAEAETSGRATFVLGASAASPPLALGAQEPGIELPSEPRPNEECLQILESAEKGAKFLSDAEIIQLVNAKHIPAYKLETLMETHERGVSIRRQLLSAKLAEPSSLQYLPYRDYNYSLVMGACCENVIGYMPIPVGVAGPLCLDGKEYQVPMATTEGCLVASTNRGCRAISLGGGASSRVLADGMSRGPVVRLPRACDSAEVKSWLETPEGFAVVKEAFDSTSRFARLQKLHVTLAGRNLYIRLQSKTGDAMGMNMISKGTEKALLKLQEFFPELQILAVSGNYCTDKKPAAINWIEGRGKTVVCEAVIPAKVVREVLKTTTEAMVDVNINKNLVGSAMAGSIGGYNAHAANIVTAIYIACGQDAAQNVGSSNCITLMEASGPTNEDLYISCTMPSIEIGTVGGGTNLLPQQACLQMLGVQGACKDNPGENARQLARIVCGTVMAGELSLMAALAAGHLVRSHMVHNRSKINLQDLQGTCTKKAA

[2] = Inhibition of cholesterol synthesis in rat hepatocytes; format: functional, cell-based; details: Hepatocyte
L6 = experiment: Inhibition of cholesterol synthesis in L6 myocytes; format: functional, cell-based; details: Rattus norvegicus
Hamster [3] = experiment: Inhibition of cholesterol synthesis in hamster at 10 mg/kg, po after 4 to 6 hrs relative to control; format: functional, Cricetinae; set-up: scale not given: the % may be the effect or the level left
Summary of the method: (§1)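 Male Syrian Golden hamsters received a single oral 10 mg/kg dose. A bolus of sodium 14C-acetate was given at 2, 3 or 4 h post-dose, giving 2–4, 3–5 and 4–6 h windows. Label incorporated into plasma cholesterol was measured over the following 2 h. Results are reported as percent change in incorporation relative to vehicle-dosed animals.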

Hamster [4] = experiment: Inhibition of cholesterol synthesis in hamster at 10 mg/kg, po after 2 to 4 hrs relative to control; format: functional, Cricetinae; set-up: scale not given: the % may be the effect or the level left; summary of the method: as §1
Hamster [5] = experiment: Inhibition of cholesterol synthesis in hamster at 10 mg/kg, po after 3 to 5 hrs relative to control; format: functional, Cricetinae; set-up: scale not given: the % may be the effect or the level left; summary of the method: as §1

Row | SMILES | IC50 [1] [nM] | IC50 [2] [nM] | IC50 (L6) [nM] | Activity (Hamster [3]) [%] | Activity (Hamster [4]) [%] | Activity (Hamster [5]) [%]
1 | Cc1ccc(CN(C)C(=O)c2nn(-c3ccc(F)cc3)c(OC[C@@H](O)C[C@@H](O)CC(=O)O)c2C(C)C)cc1 | 37 | 1.2 | 1250 |  |  | 
2 | COc1cc(CN(C)C(=O)c2nn(-c3ccc(F)cc3)c(OC[C@@H](O)C[C@@H](O)CC(=O)O)c2C(C)C)cc(OC)c1 | 43 | 7.1 |  |  |  | 
3 | CC(C)c1c(C(=O)N(C)Cc2cccc(F)c2)nn(-c2ccc(F)cc2)c1OC[C@@H](O)C[C@@H](O)CC(=O)O | 14 | 1.9 | 2470 | -1 | -41 | 
4 | Cc1cccc(CN(C)C(=O)c2nn(-c3ccc(F)cc3)c(OC[C@@H](O)C[C@@H](O)CC(=O)O)c2C(C)C)c1 | 37 | 2.5 | 18500 |  |  | 
5 | CC(C)c1c(C(=O)N(C)Cc2cccc(C(F)(F)F)c2)nn(-c2ccc(F)cc2)c1OC[C@@H](O)C[C@@H](O)CC(=O)O | 31 | 12 |  |  |  | 
6 | COc1cccc(CN(C)C(=O)c2nn(-c3ccc(F)cc3)c(OC[C@@H](O)C[C@@H](O)CC(=O)O)c2C(C)C)c1 | 21 | 1.6 | 9460 | 53 |  | 
7 | CC(C)c1c(C(=O)N(C)Cc2ccc(F)c(F)c2)nn(-c2ccc(F)cc2)c1OC[C@@H](O)C[C@@H](O)CC(=O)O | 5.7 | 8 | 4570 |  |  | -5
8 | CC(C)c1c(C(=O)N(C)Cc2ccc(F)cc2)nn(-c2ccc(F)cc2)c1OC[C@@H](O)C[C@@H](O)CC(=O)O | 18 | 3.8 | 2800 | 91 |  | 
9 | CC(C)c1c(C(=O)NCC2CCCCC2)nn(-c2ccc(F)cc2)c1OC[C@@H](O)C[C@@H](O)CC(=O)O | 17 | 56 |  |  |  | 
10 | CC(C)c1c(C(=O)N(C)CC2CCCCC2)nn(-c2ccc(F)cc2)c1OC[C@@H](O)C[C@@H](O)CC(=O)O | 6.2 | 1.3 | 2510 |  |  | 23
11 | CC(C)c1c(C(=O)N2CCC[C@H](c3ccccc3)C2)nn(-c2ccc(F)cc2)c1OC[C@@H](O)C[C@@H](O)CC(=O)O | 4.8 | 1.5 | 1110 |  | -15 | 
12 | CC(C)c1c(C(=O)N(C)Cc2cccc(F)c2F)nn(-c2ccc(F)cc2)c1OC[C@@H](O)C[C@@H](O)CC(=O)O | 14 | 2.8 | 860 |  |  | 
13 | Cc1ccc(CNC(=O)c2nn(-c3ccc(F)cc3)c(CC[C@@H](O)C[C@@H](O)CC(=O)O)c2C(C)C)cc1 | 2.5 | 1.1 | 800 | -15 | -74 | 
14 | CCOc1cccc(CN(C)C(=O)c2nn(-c3ccc(F)cc3)c(OC[C@@H](O)C[C@@H](O)CC(=O)O)c2C(C)C)c1 | 16 | 2.8 | 3550 |  |  | 
15 | CC(C)c1c(C(=O)N(C)[C@H](C)c2ccccc2)nn(-c2ccc(F)cc2)c1OC[C@@H](O)C[C@@H](O)CC(=O)O | 21 | 11 |  |  |  | 
16 | CC(C)c1c(C(=O)N2CCCCC2)nn(-c2ccc(F)cc2)c1OC[C@@H](O)C[C@@H](O)CC(=O)O | 47 | 3.8 | 32200 |  |  | 
17 | CC(C)c1c(C(=O)N2CCC[C@H](c3ccccc3)C2)nn(-c2ccc(F)cc2)c1CC[C@@H](O)C[C@@H](O)CC(=O)O | 2.1 | 0.28 | 310 |  | -78 | -57
18 | CC(C)c1c(C(=O)N(C)Cc2ccccc2)nn(-c2ccc(F)cc2)c1CC[C@@H](O)C[C@@H](O)CC(=O)O | 6.2 | 0.31 | 2870 | -16 | -61 | 
19 | CC(C)c1c(C(=O)N(C)Cc2cccc(F)c2)nn(-c2ccc(F)cc2)c1CC[C@@H](O)C[C@@H](O)CC(=O)O | 4.1 | 0.16 | 1900 | -12 | -66 | 
20 | CC(C)c1c(C(=O)N2CCCC2c2ccccc2)nn(-c2ccc(F)cc2)c1OC[C@@H](O)C[C@@H](O)CC(=O)O (some centres not stated) | 14 | 8 | 4340 |  |  | 
21 | CC(C)c1c(C(=O)N(C)Cc2cccc(Cl)c2)nn(-c2ccc(F)cc2)c1OC[C@@H](O)C[C@@H](O)CC(=O)O | 8.3 | 1.8 | 2120 |  |  | 0
22 | CC(C)c1nc(N(C)S(C)(=O)=O)nc(-c2ccc(F)cc2)c1/C=C/[C@@H](O)C[C@@H](O)CC(=O)O [ROSUVASTATIN] | 2.1 | 0.23 | 210 | -46 | -76 | 

Continued, in another order:

Row | IC50 [1] [nM] | SMILES | IC50 [2] [nM] | IC50 (L6) [nM] | Activity (Hamster [3]) [%] | Activity (Hamster [4]) [%] | Activity (Hamster [5]) [%]
23 | 15 | Cc1ccc(CNC(=O)c2nn(-c3ccc(F)cc3)c(OC[C@@H](O)C[C@@H](O)CC(=O)O)c2C(C)C)cc1 | 1.8 | 2110 | 9 | -30 | 
24 | 17 | Cc1ccccc1CNC(=O)c1nn(-c2ccc(F)cc2)c(OC[C@@H](O)C[C@@H](O)CC(=O)O)c1C(C)C | 0.88 | 2850 | 39 |  | 
25 | 8.7 | CC(C)c1c(C(=O)N(C)Cc2ccccc2F)nn(-c2ccc(F)cc2)c1OC[C@@H](O)C[C@@H](O)CC(=O)O | 3.2 | 11600 |  |  | -4
26 | 15 | CC(C)c1c(C(=O)NCCc2ccccc2)nn(-c2ccc(F)cc2)c1OC[C@@H](O)C[C@@H](O)CC(=O)O | 14 | 760 |  |  | 
27 | 76 | CCCCNC(=O)c1nn(-c2ccc(F)cc2)c(OC[C@@H](O)C[C@@H](O)CC(=O)O)c1C(C)C | 39 |  |  |  | 
28 | 12 | COc1ccc(CNC(=O)c2nn(-c3ccc(F)cc3)c(OC[C@@H](O)C[C@@H](O)CC(=O)O)c2C(C)C)cc1 | 37 |  |  |  | 
29 | 16 | COc1cccc(CNC(=O)c2nn(-c3ccc(F)cc3)c(OC[C@@H](O)C[C@@H](O)CC(=O)O)c2C(C)C)c1 | 8.4 | 8750 | 37 |  | 
30 | 25 | CC(C)c1c(C(=O)NCc2ccccn2)nn(-c2ccc(F)cc2)c1OC[C@@H](O)C[C@@H](O)CC(=O)O | 7.5 |  |  |  | 
31 | 3.8 | CC(C)c1c(C(=O)NCc2ccccc2)nn(-c2ccc(F)cc2)c1OC[C@@H](O)C[C@@H](O)CC(=O)O | 14 | 880 | 41 |  | 
32 | 5.2 | CC(C)c1c(C(=O)N(C)Cc2ccccc2)nn(-c2ccc(F)cc2)c1OC[C@@H](O)C[C@@H](O)CC(=O)O | 1.1 | 6720 | 26 | -49 | 
33 | 2 | CC(C)c1c(C(=O)NCc2cccc(F)c2F)nn(-c2ccc(F)cc2)c1OC[C@@H](O)C[C@@H](O)CC(=O)O | 19 | 120 |  |  | 
34 | 9.5 | CC(C)c1c(C(=O)NCc2ccccc2Cl)nn(-c2ccc(F)cc2)c1OC[C@@H](O)C[C@@H](O)CC(=O)O | 76 | 8450 |  |  | 
35 | 22 | COc1ccccc1CNC(=O)c1nn(-c2ccc(F)cc2)c(OC[C@@H](O)C[C@@H](O)CC(=O)O)c1C(C)C | 83 |  |  |  | 
36 | 4.9 | Cc1cccc(CNC(=O)c2nn(-c3ccc(F)cc3)c(OC[C@@H](O)C[C@@H](O)CC(=O)O)c2C(C)C)c1 | 0.99 | 280 |  |  | 
37 | 5.4 | CC(C)c1c(C(=O)NCc2cccc(Cl)c2)nn(-c2ccc(F)cc2)c1OC[C@@H](O)C[C@@H](O)CC(=O)O | 9.9 |  |  |  | 
38 | 31 | COCc1cccc(CNC(=O)c2nn(-c3ccc(F)cc3)c(OC[C@@H](O)C[C@@H](O)CC(=O)O)c2C(C)C)c1 | 1.1 | 3600 |  |  | -6
39 | 6.7 | CC(C)c1c(C(=O)NCc2ccc(Cl)cc2)nn(-c2ccc(F)cc2)c1OC[C@@H](O)C[C@@H](O)CC(=O)O | 44 |  |  |  | 
40 | 14 | CCN(Cc1ccccc1)C(=O)c1nn(-c2ccc(F)cc2)c(OC[C@@H](O)C[C@@H](O)CC(=O)O)c1C(C)C | 4.7 | 2660 |  |  | 
